# The list is not random: actives were taken first. Their share in the collection is about 2.1%.
# Mot1-301 SUMO: SUMOylation pathway inhibition by Mot1-301 growth rescue; S. cerevisiae Mot1-301 growth rescue, ATP luminescence, 38.5C; percent above DMSO median, 100 means doubled; growth rescue, % at 18.8 µM; 1% of 320,000 active;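 active = every valid replicate shows activation above 250% relative to neutral control wells; inactive = the rest, any valid replicate at or below 250%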;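 also: OY570 slx delta 5 strain wells were the positive control but not used for scaling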
# ARNT TACC3 PPI: ARNT/TACC3 interaction disruption | Q9Y6A5 | AlphaScreen His-ARNT PAS-B/GST-TACC3 binding, luminescence; TACC3 fragment carries E629A point mutation | inhibition, % at 9.99 µM | 0.66% of 390,000 active | AID 623870;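 active = mean inhibition of replicates at least 50% and at least half of replicates each reaching 50%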;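 also: 0% = complete ARNT plus TACC3 wells and 100% = ARNT alone without TACC3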
# RTF Ca sens inh: cardiac RTF calcium desensitization. P19429+P45379. IANBD-labeled cardiac RTF, Ca2+ fluorescence. inhibition, % at 7.15 µM. 0.12% of 340,000 active;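 active = inhibition above the mean inhibition of all tested compounds plus 3 SD, cut at about 17% in these data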;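 also: assay run at fixed EC70 calcium of 1.6 mM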
# RTF Ca sens act: increases calcium sensitivity of human cardiac regulated thin filaments; P19429+P45379; IANBD-labeled TnC RTF fluorescence at EC20 calcium; 0% EC20 calcium, 100% full calcium; 0.24% of 340,000 active; activation, % at 7.2 µM; AID 493008;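 active = activation above the mean over all tested compounds plus 3 SD, cut at about 30% in these data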;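 also: rise in fluorescence read as greater calcium sensitivity of cardiac thin filaments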
# UCH37 inh: blocks the human deubiquitinase UCH37; purified proteasome/UCH37, Ub-AMC cleavage fluorescence; 0.33% of 330,000 active; inhibition, % (no concentration beside the values); AID 588478; Q9Y5K5;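 active = mean inhibition over replicate wells above about 20%, limit read from the data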;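 also: 0% = compound-free wells with enzyme and 100% = wells lacking proteasome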
# Target sequence (Q9Y5K5 whole entry, looked up): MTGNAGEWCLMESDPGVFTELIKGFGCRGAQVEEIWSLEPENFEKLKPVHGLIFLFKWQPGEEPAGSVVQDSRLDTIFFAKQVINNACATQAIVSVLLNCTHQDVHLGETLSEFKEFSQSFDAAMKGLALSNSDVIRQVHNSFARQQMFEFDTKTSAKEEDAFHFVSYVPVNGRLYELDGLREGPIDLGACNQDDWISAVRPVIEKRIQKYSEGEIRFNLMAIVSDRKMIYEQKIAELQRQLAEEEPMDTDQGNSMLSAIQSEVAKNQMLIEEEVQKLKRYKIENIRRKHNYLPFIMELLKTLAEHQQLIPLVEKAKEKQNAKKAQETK
#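 Assay system: Proteasome-bound UCH37. Buffer or medium: pH 7.4 Tris-HCl (50 mM) with ovalbumin, ATP-MgCl2, DTT. Incubation: 30 min preincubation with enzyme, 25 min cleavage at room temperature. Measured by: fluorescence, ex 355 nm, em 460 nm. Read-out basis: percent inhibition. Control set: wells without proteasome as full block, compound-free enzyme plus substrate as uninhibited.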
# Efflux pump inh: inhibitors of Candida antifungal efflux pumps expressed in yeast; S. cerevisiae Candida pump triplex, Nile Red efflux; inhibition, % at 10 µM; 0.44% of 330,000 active;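 active = plate passing quality check with inhibition over a set limit, or well fluorescence over plate mean plus 4 SD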;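 also: Nile Red retained in pooled yeast measured as flow cytometry median fluorescence; 0% = buffer negative control and 100% = Enniatin B positive control; higher means more Nile Red kept so more efflux inhibition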
# ARNT Alpha ctr: counter-screen for ARNT/TACC3 inhibitors: AlphaScreen artifacts; shares compounds with ARNT TACC3 PPI; His-ARNT PASB-GST AlphaScreen artifact counter-screen, luminescence; AC50, µM (titrated, usually from 68 µM), without a hit: at the highest dose activity change, negative = signal decrease; 50% of 1,200 active;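 active = every separate test run was called active for a drop in luminescence, with AC50 within twice the top valid dose, actives reach about 71 µM in these data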
# * hit, by the source's call; i = inactive; . = no result given; + = active, no number; [ ] = another dose, or the depositor's remark.
SMILES,Mot1-301 SUMO,ARNT TACC3 PPI,RTF Ca sens inh,RTF Ca sens act,UCH37 inh,Efflux pump inh,ARNT Alpha ctr
Cc1ccc(N(C)S(=O)(=O)c2cccc(C(=O)Oc3ccc4c(C)cc(=O)oc4c3)c2)cc1,-8,53*,3,9,i,0,-21%
COc1cc(C=NNC(=O)c2cc(-c3cccn3C)n[nH]2)cc(OC)c1OC,.,.,.,.,2,.,.
c1ccc(-c2nnc(SCc3nc4ccccc4[nH]3)n2Cc2ccco2)nc1,14,61*,-1,-5,0,-5,-11%
CC(=NO)C(CN(C)C)=NO,.,.,.,.,1,.,.
O=C(NN=Cc1cccnc1)C1CCCCC1,.,.,.,.,-1,.,.
COc1ccc(CC(C)=NNc2nc(C)cc(=O)[nH]2)cc1,.,.,.,.,1,.,.
C(=NNc1nncc2ccccc12)c1ccccc1,.,.,.,.,-3,.,.
CN(C)c1ccc(C=NNc2cccc(C(=O)O)c2)cc1,.,.,.,.,8,.,.
O=C(O)c1c[nH]c2c([N+](=O)[O-])cccc2c1=O,.,49*,5,-6,5,.,-5%
COc1ccc(CNC(=O)CN(c2ccc(OC)cc2)S(=O)(=O)c2c(C)nn(C)c2C)cc1,131,-4,-4,5,-1,0,.
O=C(N[C@H]1CC[C@@H](CCn2cc(-c3ccccn3)nn2)O[C@H]1CO)c1ccncc1,.,65*,.,.,.,.,31µM*
C[C@@H]1CN([C@H](C)CO)C(=O)Cc2cc(NC(=O)Nc3cccc4ccccc34)ccc2O[C@H]1CN(C)Cc1ccc(Oc2ccccc2)cc1,.,20,.,.,.,.,.
Cc1cccc(C=c2sc(=CC(=O)C(C)(C)C)[nH]c2=O)c1,.,.,.,.,1,.,.
O=C(CSC1=NC(=O)C(Cc2ccccc2)C(=O)N1)Nc1ncccn1 (centres undefined),.,.,.,.,4,.,.
CC(=O)Nc1ccc(S(=O)(=O)NN=Cc2cccnc2)cc1,.,.,.,.,7,.,.
Cc1ccc(C=NNC(=O)c2nnn(-c3nonc3N)c2CSc2ccc(Cl)cc2)o1,.,.,.,.,-11,.,.
C(=Nn1cnnc1)c1cccs1,.,.,.,.,6,.,.
O=C(CSc1ccc(-c2ccccn2)nn1)c1ccccc1,-15,75*,-1,-2,2,0,15µM*
COc1ccc(C(=O)NCc2ccc(-c3nc4ccccc4s3)cc2)cc1,-3,-5,3,1,-6,0,.
C[C@H](CO)N1C[C@H](C)[C@@H](CN(C)C(=O)Nc2ccc(C(F)(F)F)cc2)Oc2ncc(C3=CCCC3)cc2C1=O,.,81*,.,.,.,.,-26%[38 µM]
O=C(CC(=O)NC1CCCCC1)NN=Cc1ccccc1[N+](=O)[O-],.,.,.,.,5,.,.
CCN(CC)CCNC(=O)c1ccc(Sc2ccc(Cl)cc2)c(NC(C)=O)c1,5,-69,-5,-4,5,0,.
CCOC(=O)/C(=N/Nc1ccccc1OC)N1CCCc2ccccc21,2,34*,3,-5,.,0,44µM*
CCOc1ccccc1NC(=O)CN(c1ccc(OC)cc1)S(=O)(=O)c1c(C)[nH]c(=O)[nH]c1=O,31,55*,3,-2,.,0,29µM*
Cc1cc(C)c(S(=O)(=O)N2CCCC2=O)c(C)c1N(C)S(C)(=O)=O,-4,9.2*,-13,-3,3,0,-5%
SMILES,Mot1-301 SUMO,ARNT TACC3 PPI,RTF Ca sens inh,RTF Ca sens act,UCH37 inh,Efflux pump inh,ARNT Alpha ctr
COc1ccccc1CN(C)C(=O)c1cnc(C)cn1,165,-27,3,1,4,0,.
COc1cc(C=NNc2ccc(Cl)nn2)cc(OC)c1O,.,.,.,.,9,.,.
COc1ccc(NC(=O)N(C)C[C@H]2OCCCC[C@@H](C)Oc3ccc(NS(=O)(=O)c4ccc(OC)cc4)cc3C(=O)N([C@@H](C)CO)C[C@H]2C)cc1,.,31,.,.,.,.,.
COc1ccc(NC(=O)Nc2ccc3c(c2)CC(=O)N([C@@H](C)CO)C[C@H](C)[C@H](CN(C)Cc2ccc(Oc4ccccc4)cc2)O3)cc1,.,9,.,.,.,.,.
CO[C@@H]1CN(C)C(=O)c2cc(NS(=O)(=O)CC(F)(F)F)ccc2OC[C@@H](C)N(C(=O)c2ccc3c(c2)OCO3)C[C@@H]1C,.,51*,.,.,.,.,22µM*
Cn1cccc1C(=O)Nc1nc(-c2ccccn2)cs1,62,63*,-7,-6,4,0,20µM*
O=C(CNCc1ccccn1)Nc1cc(C(F)(F)F)ccc1N1CCOCC1,-1,58*,3,1,3,0,-19%
Cc1n[nH]c(=O)nc1N/N=C/c1ccc(O)c([N+](=O)[O-])c1,0,2,3,5,.,0,.
COc1cc(C=NNC(=O)CNC(=O)c2ccc3c(c2)OCCO3)ccc1O,.,.,.,.,-3,.,.
Cc1onc(-c2c(Cl)cccc2Cl)c1C(=O)Nc1ccc(N2CCOCC2)cc1,0,+,4,3,3,0,-20%
COc1cc(C=NNc2nc3ccccc3o2)cc(OC)c1OC,.,.,.,.,0,.,.
N#Cc1cc2ccc(N3CCOCC3)cc2cc1C#N,18,29*,-5,-2,-42,0,-16%
C[C@@H](Nc1nc(-c2ccccn2)nnc1-c1ccccc1)c1ccccc1,.,.,.,.,.,.,2.4µM*
O=C(N/N=C/c1c(O)ccc2ccccc12)c1ccc(CO)nc1,-26,59*,-13,8,.,0,67µM*
C[C@@H]1CN([C@@H](C)CO)C(=O)c2cc(NC(=O)C3CCCCC3)ccc2O[C@@H](C)CCCCO[C@@H]1CN(C)C(=O)NC1CCCCC1,.,+,.,.,.,.,-5%[38 µM]
Clc1ccc(CONC=Nc2ncnc3sccc23)c(Cl)c1,.,.,.,.,0,.,.
O=S1(=O)N=C(NN=C/C=C/c2ccccc2)c2ccccc21,.,.,.,.,17,.,.
NC1=NN=C(N2N=C(c3ccco3)CC2(O)C(F)(F)F)n2ncnc2C1 (centres undefined),-16,73*,-3,2,-2,0,-22%
COc1cccc(/C=N/Nc2nc3ccccc3[nH]2)c1O,-19,58*,-1,-5,.,0,-42%
O=C1C2CCCCN2C(=O)N1CCCCN1CCN(c2cccc(Br)c2)CC1 (centres undefined),73,+,-8,4,-1,0,-13%
Nc1nonc1C(=O)NN=Cc1ccncc1,.,.,.,.,5,.,.
Cc1cccc(Oc2ncnc(N)c2[N+](=O)[O-])c1C,8,-32,-7,4,4,0,.
O=c1[nH]c(-c2ccccn2)nc2ccccc12,-33,64*,-2,-11,2,0,-13%
CN(C)c1nc(-c2ccccn2)nnc1-c1ccccc1,-17,64*,-1,-5,3,0,1.1µM*
CC(=NNc1ccc(Cl)c(C(=O)O)c1)c1cc2ccccc2o1,.,.,.,.,18,.,.
